The source made the active and inactive calls. No cut-off for these calls is given here.
Assays:
[1] = Cytotoxicity against human HT-29 cells assessed as inhibition of spheroid growth; conditions: HT-29 cell spheroids
[2] = test system: HT-29; experiment: Cytotoxicity against human HT-29 cells assessed as reduction in cell viability incubated for 60 to 72 hrs by MTT assay; format: toxicity, cell-based; conditions: time 60-72 hrs
Summary of the method: (§1)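 HT-29 monolayer cells were seeded at about 2.5 × 10^3 per well in DMEM:F12 with 10% FBS and incubated overnight at 37 °C, 5% CO2. Compound was added for 60–72 h. MTT (5 mg/mL in PBS) was added for 2–3 h, crystals were dissolved in DMSO and absorbance read at 590 nm. Results are percent of vehicle control, at least three replicates.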

[3] = test system: Plasma; experiment: Anticoagulant activity in pooled human plasma assessed as prolongation of activated partial thromboplastin time incubated for 4 mins by coagulometer analysis; format: functional, cell-free
Summary of the method: (§2)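 Pooled normal citrated human plasma (90 μL) mixed with 10 μL compound and 100 μL prewarmed ellagic acid APTT reagent, incubated 4 min at 37 °C, then recalcified with 100 μL prewarmed 25 mM CaCl2. Clot time read on a fibrometer (one-stage recalcification). Water blank gave the baseline. Concentration doubling APTT came from a quadratic trend-line fit.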

[4] = Toxicity in NCR nude mouse xenografted with human HT-29 cells assessed as bleeding at 100 mg/kg, po; format: organism-based; conditions: in vivo
[5] = test system: HT-29; experiment: Cytotoxicity against human HT-29 cells assessed as reduction in cell viability at 100 uM incubated for 60 to 72 hrs by MTT assay; format: toxicity, cell-based; conditions: ht-29, 100 µM, time 60-72 hrs
Summary of the method: as §1

[6] = Ex-vivo growth inhibition of mouse intestinal organoids measured for 5 to 7 days in presence of 5-fluorouracil and oxaliplatin by phase contrast microscopic analysis; format: toxicity, Intestine; conditions: time 5-7 day
Summary of the method: (§3)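 Intestinal pieces (2–4 cm) were taken from treated xenograft mice and chelated and dissociated into crypts. About 200–500 crypts were embedded in Matrigel under mouse IntestiCult medium at 37 °C, 5% CO2. Organoids were counted by phase contrast after 5–7 days.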

[7] = test system: HT-29; experiment: Antitumor activity against human CD133/CXCR4-induced HT-29 cells xenografted in NCR nude mouse assessed as spheroid formation at 100 mg/kg, po administered 5 times a week for 3 weeks by phase contrast microscopic analysis; format: functional, organism-based
Summary of the method: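 Xenografts (Dual Hi HT-29, FUOX-pretreated, 100 mg/kg oral 5×/week for 3 weeks) were digested with collagenase IV and filtered at 70 μm. Cells were plated serially as 1°–3° spheroids on low-adhesion plates in stem cell medium with EGF and FGF. Spheroids of 50–150 μm were counted by phase contrast. At least three replicates.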

[8] = Toxicity in NCR nude mouse xenografted with human HT-29 cells assessed as change in body weight at 50 mg/kg, ip in presence 5-fluorouracil and oxaliplatin; format: organism-based; conditions: in vivo
[9] = test system: HT-29; experiment: Antitumor activity against human HT-29 cells xenografted in NCR nude mouse assessed as reduction in DCAMKL1 expression level at 50 mg/kg, ip in presence of 5-fluorouracil and oxaliplatin of by Western blot analysis; format: functional, organism-based
Summary of the method: (§4)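 Bulk HT-29 cells (1 × 10^6) were grown as subcutaneous xenografts in NCr nude mice and given FUOX (25 mg/kg FU + 2 mg/kg OX IP weekly for 3 weeks). Mice were then randomized (n = 4/arm) to 50 mg/kg IP three times/week (8 doses), alone or with FUOX. Tumor lysates (n = 2/group) were Western blotted for DCAMLK1 and BMI-1.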

[10] = test system: HT-29; experiment: Antitumor activity against human HT-29 cells xenografted in NCR nude mouse assessed as reduction in BMI-1 expression level at 50 mg/kg, ip in presence of 5-fluorouracil and oxaliplatin of by Western blot analysis; format: functional, organism-based
Summary of the method: as §4

[11] = test system: Plasma; experiment: Anticoagulant activity in human plasma assessed as prolongation of activated partial thromboplastin time by measuring concentration required to double APTT incubated for 4 mins by coagulometer analysis; format: functional, cell-free
Summary of the method: as §2

[12] = test system: HT-29; experiment: Antitumor activity against human HT-29 cells xenografted in NCR nude mouse assessed as reduction in tumor growth at 100 mg/kg, po administered 5 times a week for 3 weeks relative to control; format: functional; design: scale not given: the % may be the effect or the level left
Summary of the method: (§5)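 Dual Hi (CD133+/CXCR4+) HT-29 cells, FACS-sorted, injected subcutaneously at 1 × 10^5 into NCr nude mice. Mice were then randomized to vehicle or 100 mg/kg oral gavage 5 times/week for 3 weeks. Tumor volume was measured by caliper three times weekly.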

[13] = Ex-vivo growth inhibition of mouse intestinal organoids measured for 5 to 7 days by phase contrast microscopic analysis; format: toxicity, Intestine; conditions: time 5-7 day
Summary of the method: as §3

[14] = test system: HT-29; experiment: Antitumor activity against human HT-29 cells xenografted in NCR nude mouse assessed as decrease in proportion of CSC at 100 mg/kg, po administered 5 times a week for 3 weeks by flow cytometry analysis
[15] = test system: HT-29; experiment: Antitumor activity against CD133/CXCR4-induced human HT-29 cells xenografted in NCR nude mouse assessed as reduction in tumor growth at 100 mg/kg, po administered 5 times a week for 3 weeks; format: functional, organism-based
Summary of the method: as §5

[16] = Ex-vivo growth inhibition of mouse intestinal organoids at 100 mg/kg, po measured for 5 to 7 days by phase contrast microscopic analysis; conditions: in vivo
[17] = Toxicity in NCR nude mouse xenografted with human HT-29 cells assessed as change in body weight at 100 mg/kg, po; format: organism-based; conditions: in vivo
[18] = test system: HT-29; experiment: Antitumor activity against human HT-29 cells xenografted in NCR nude mouse assessed as spheroid formation at 50 mg/kg, ip; format: functional, organism-based
Summary of the method: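 Bulk HT-29 xenografts in NCr nude mice were FUOX-pretreated, then given 50 mg/kg IP three times/week (8 doses), alone or with FUOX. Collagenase-digested tumor cells were serially cultured as 1°–4° spheroids in stem cell medium with EGF/FGF. Spheroids of 50–150 μm were counted by phase contrast, in at least three replicates.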

[19] = test system: Mus musculus; experiment: Antithrombotic activity in ICR mouse model of tail-bleeding assessed as increase in blood loss at 100 mg/kg, iv

For `O=c1c(OS(=O)(=O)[O-])c(-c2ccc(OS(=O)(=O)[O-])c(OS(=O)(=O)[O-])c2)oc2cc(OS(=O)(=O)[O-])cc(OCC3CCC(COc4cc(OS(=O)(=O)[O-])cc5oc(-c6ccc(OS(=O)(=O)[O-])c(OS(=O)(=O)[O-])c6)c(OS(=O)(=O)[O-])c(=O)c45)CC3)c12.[Na+].[Na+].[Na+].[Na+].[Na+].[Na+].[Na+].[Na+]` (stereo unspecified), the IC50 [1] was 4 µM and the Activity [2] was “Non-Toxic”.

With `CC(C)CCC[C@@H](C)[C@H]1CC[C@H]2[C@@H]3CC=C4C[C@@H](OCCOc5cc(-c6oc7cc(OS(=O)(=O)[O-])cc(OCCCOc8cc(OS(=O)(=O)[O-])cc9oc(-c%10ccc(OS(=O)(=O)[O-])c(OS(=O)(=O)[O-])c%10)c(OS(=O)(=O)[O-])c(=O)c89)c7c(=O)c6OS(=O)(=O)[O-])ccc5OS(=O)(=O)[O-])CC[C@]4(C)[C@H]3CC[C@]12C.[Na+].[Na+].[Na+].[Na+].[Na+].[Na+].[Na+]` the Activity [3] was “Dose-Dependent Effect”, the Activity [4] was “Non-Toxic” and the Activity [5] was “Toxic”. The Activity [6] was “Non-Toxic”, the Activity [7] was “Active” and the Activity [8] was “Non-Toxic”. The Activity [9] was “Active”, the Activity [10] was “Active” and the IC50 [1] was 5.5 µM. For the same compound, the Activity [11] was “Active”, the Activity [12] was ~70% and the Activity [13] was “Non-Toxic”. For the same compound, the Activity [14] was “Active”, the Activity [15] was “Active” and the Activity [16] was “Non-Toxic”. For the same compound, the Activity [17] was “Non-Toxic” and the Activity [18] was “Active”.

For `CC(C)CCC[C@@H](C)[C@H]1CC[C@H]2[C@@H]3CC=C4C[C@@H](OCCCCCCCCOc5cc(-c6oc7cc(OS(=O)(=O)[O-])cc(OCCCOc8cc(OS(=O)(=O)[O-])cc9oc(-c%10ccc(OS(=O)(=O)[O-])c(OS(=O)(=O)[O-])c%10)c(OS(=O)(=O)[O-])c(=O)c89)c7c(=O)c6OS(=O)(=O)[O-])ccc5OS(=O)(=O)[O-])CC[C@]4(C)[C@H]3CC[C@]12C.[Na+].[Na+].[Na+].[Na+].[Na+].[Na+].[Na+]`, the Activity [19] was “Active”, the Activity [3] was “Dose-Dependent Effect” and the Activity [5] was “Toxic”. The IC50 [1] was 0.8 µM and the Activity [11] was “Active”.

For `O=c1c(OS(=O)(=O)[O-])c(-c2ccc(OS(=O)(=O)[O-])cc2OS(=O)(=O)[O-])oc2cc(OS(=O)(=O)[O-])cc(OCC3CCC(COc4cc(OS(=O)(=O)[O-])cc5oc(-c6ccc(OS(=O)(=O)[O-])cc6OS(=O)(=O)[O-])c(OS(=O)(=O)[O-])c(=O)c45)CC3)c12.[Na+].[Na+].[Na+].[Na+].[Na+].[Na+].[Na+].[Na+]` (stereo unspecified), the IC50 [1] was 17.9 µM and the Activity [2] was “Non-Toxic”.

— ChEMBL document CHEMBL5316316, “Designing Synthetic, Sulfated Glycosaminoglycan Mimetics That Are Orally Bioavailable and Exhibiting In Vivo Anticancer Activity” (J Med Chem, 2023)
